# Activity calls are given as the source filed them. No cut-off for these calls is given here.
# How the values were obtained:
# [1] = test system: Staphylococcus aureus; test: Antibacterial activity against Staphylococcus aureus IAM 1011 at 10 ug/disk after 18 hrs by agar overlay method; assay type: functional, organism-based
# In short: (§1)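 Agar overlay: bacteria grown in nutrient broth (50-100 µL) mixed into 3 mL melted 0.7% soft nutrient agar at 40 °C, poured over 20 mL 1.5% nutrient agar plates; 10 µL sample deposited on solidified agar; inhibition zone diameter read after 18 h at 37 °C. Methanol as solvent control.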
# [2] = test system: Bacillus cereus; test: Antibacterial activity against Bacillus cereus IAM 1069 at 10 ug/disk after 18 hrs by agar overlay method; assay type: functional, organism-based; in short: as §1
# [3] = test system: Pseudomonas aeruginosa; test: Antibacterial activity against Pseudomonas aeruginosa IAM 1275 at 10 ug/disk after 18 hrs by agar overlay method; assay type: functional, organism-based; in short: as §1
# [4] = test system: Escherichia coli; test: Antibacterial activity against Escherichia coli IAM 1268 at 10 ug/disk after 18 hrs by agar overlay method; assay type: functional, organism-based; in short: as §1
# [5] = test system: Staphylococcus aureus; test: Antibacterial activity against Staphylococcus aureus IAM 1011 by two fold dilution method; assay type: functional
# [6] = test system: Bacillus cereus; test: Antibacterial activity against Bacillus cereus IAM 1069 by two fold dilution method; assay type: functional
# [7] = test system: Pseudomonas aeruginosa; test: Antibacterial activity against Pseudomonas aeruginosa IAM 1275 by two fold dilution method; assay type: functional
# [8] = test system: Escherichia coli; test: Antibacterial activity against Escherichia coli IAM 1268 by two fold dilution method; assay type: functional
# [9] = test system: CCRF S-180; test: Cytotoxicity against mouse S180 cells by MTT assay; assay type: functional, cell-based
SMILES,Activity [1],Activity [2],Activity [3],Activity [4],MIC [5],MIC [6],MIC [7],MIC [8],Activity [9]
CC(CCO)CC[C@@H]1C(C(=O)O)=CC[C@@H]2C(C)(C)[C@H](O)CC[C@@]12C (some centres not stated),Active,Active,Active,Active,256 µg/mL,128 µg/mL,64 µg/mL,128 µg/mL,inactive
CC(CCO)CC[C@@H]1C(C(=O)O)=CC[C@@H]2C(C)(C)[C@H](O[C@@H]3O[C@H](CO)[C@@H](O)[C@H](O)[C@H]3O)CC[C@@]12C (some centres not stated),–,–,–,–,–,–,256 µg/mL,128 µg/mL,inactive

# — ChEMBL document CHEMBL1148141, “New labdene iterpenes from Eupatorium glutinosum” (2002)
